According to ChEMBL document CHEMBL1671619, “Efficacy of pyrvinium pamoate against Cryptosporidium parvum infection in vitro and in a neonatal mouse model” (Antimicrob Agents Chemother, 2008):
pIC50: −log10 of the molar value. Active and inactive are the calls of the source. The rule behind the calls is not given here.

Key:
HCT-8 [1] = assay: Cytotoxicity against human HCT8 cells assessed as reduction in viable cells at 80 uM by neutral red assay; format: cell-based; conditions: hct-8, 80 µM
HCT-8 [2] = assay: Cytotoxicity against human HCT8 cells assessed as reduction in viable cells by neutral red assay; format: cell-based
Cryptosporidium parvum [3] = assay: Antimicrobial activity against Cryptosporidium parvum infected in human HCT-8 cells after 48 hrs by ELISA; format: functional, organism-based; conditions: HCT-8, 48 h
Method in brief: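 HCT-8 monolayers (5 × 10⁴ cells/well, seeded 24 h before) infected with 5 × 10³ Iowa-isolate oocysts in medium with 0.05% bile salts, 90 min at 37°C, then washed. Drug added in growth medium (0.5% DMSO final for DMSO-dissolved drug), 48 h at 37°C. Formalin-fixed; rat anti-sporozoite serum, HRP anti-rat, TMB, A450. Freeze-thawed oocyst background subtracted; % inhibition vs untreated infected wells; triplicate wells, two experiments.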

HCT-8 [4] = assay: Cytotoxicity against human HCT8 cells assessed as reduction in viable cells at 100 uM by neutral red assay; format: cell-based; conditions: hct-8, 100 µM
Cryptosporidium parvum [5] = assay: Antimicrobial activity against Cryptosporidium parvum infected in human HCT-8 cells; format: functional, organism-based
Cryptosporidium parvum [6] = assay: Antimicrobial activity against Cryptosporidium parvum infected in neonatal ICR swiss mouse assessed as reduction in oocyst shedding at 150 mg/kg/day, po measured on day 6; format: functional; design: scale not given: the % may be the effect or the level left
Cryptosporidium parvum [7] = assay: Antimicrobial activity against Cryptosporidium parvum infected in SCID mouse assessed as reduction in parasite burden at 100 mg/kg/day, po for 10 days; format: functional, organism-based
Cryptosporidium parvum [8] = assay: Antimicrobial activity against Cryptosporidium parvum infected in SCID mouse assessed as reduction in parasite burden at 200 mg/kg/day, po for 10 days; format: functional, organism-based
Cryptosporidium parvum [9] = assay: Antimicrobial activity against Cryptosporidium parvum infected in neonatal BALB/C mouse assessed as reduction in oocyst shedding at 100 mg/kg/day, po for 4 days treated 3 days postinfection; format: functional; design: scale not given: the % may be the effect or the level left
Method in brief: (§1)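 3-day-old BALB/c mice were inoculated orally with 10⁵ Iowa-isolate oocysts, and oral daily dosing started 3 days postinfection; water-treated mice served as vehicle controls. Mice were killed on day 9. Distal-colon stool (2–3 μl) was smeared, methanol-fixed and IFA-stained, and oocysts were counted over 21 fields at ×400. % reduction was taken versus vehicle mice; Mann-Whitney tests were used.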

Cryptosporidium parvum [10] = assay: Antimicrobial activity against Cryptosporidium parvum infected in neonatal BALB/C mouse assessed as reduction in oocyst shedding at 100 mg/kg/day, po for 6 days treated 3 days postinfection; format: functional; design: scale not given: the % may be the effect or the level left; method in brief: as §1
Cryptosporidium parvum [11] = assay: Antimicrobial activity against Cryptosporidium parvum infected in neonatal ICR swiss mouse assessed as reduction in oocyst shedding at 50 mg/kg/day, po measured on day 6; format: functional; design: scale not given: the % may be the effect or the level left
Cryptosporidium parvum [12] = assay: Antimicrobial activity against Cryptosporidium parvum infected in human HCT-8 cells assessed as growth inhibition after 48 hrs by ELISA; format: functional
Method in brief: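 HCT-8 cells seeded at 5 × 10⁴/well 24 h before infection, then infected with 5 × 10³ Iowa-isolate oocysts in RPMI/10% FBS/0.05% bile salts for 90 min at 37°C and washed. Drug was added and cells incubated 48 h at 37°C, formalin-fixed, then probed with rat anti-sporozoite serum, HRP anti-rat and TMB, read at A450. Freeze-thawed-oocyst background was subtracted; % inhibition was taken versus untreated infected wells. Triplicate wells, two experiments.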

Cryptosporidium parvum [13] = assay: Antimicrobial activity against Cryptosporidium parvum GCH1 infected in MDBK cells after 48 hrs by ELISA; format: functional
Cryptosporidium parvum [14] = assay: Antimicrobial activity against Cryptosporidium parvum infected in neonatal BALB/C mouse assessed as reduction in trophozoites in ileum at 100 mg/kg/day, po for 6 days by hematoxylin and eosin staining; format: functional; design: scale not given: the % may be the effect or the level left
Method in brief: (§2)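 Neonatal BALB/c mice were infected orally with 10⁵ oocysts and dosed orally for 6 days from day 3 postinfection, with necropsy on day 9. 1-cm sections of ileum (1–6 cm proximal to appendix), appendix/ileocecal junction and distal colon were formalin-fixed and H&E-stained. Two blinded readers counted trophozoites per 1,000 epithelial cells on duplicate sections. The per-mouse summary score summed all sections; comparison was against water-vehicle controls.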

Cryptosporidium parvum [15] = assay: Antimicrobial activity against Cryptosporidium parvum infected in neonatal BALB/C mouse assessed as reduction in trophozoites in appendix at 100 mg/kg/day, po for 6 days by hematoxylin and eosin staining; format: functional; design: scale not given: the % may be the effect or the level left; method in brief: as §2
Cryptosporidium parvum [16] = assay: Antimicrobial activity against Cryptosporidium parvum infected in neonatal BALB/C mouse assessed as reduction in trophozoites in colon at 100 mg/kg/day, po for 6 days by hematoxylin and eosin staining; format: functional; design: scale not given: the % may be the effect or the level left; method in brief: as §2
Cryptosporidium parvum [17] = assay: Antimicrobial activity against Cryptosporidium parvum infected in neonatal BALB/C mouse assessed as reduction in number of trophozoites at 5 mg/kg/day, po for 6 days; design: scale not given: the % may be the effect or the level left
Cryptosporidium parvum [18] = assay: Antimicrobial activity against Cryptosporidium parvum infected in neonatal BALB/C mouse assessed as reduction in oocyst shedding at 5 mg/kg/day, po for 4 days treated 3 days postinfection; format: functional; design: scale not given: the % may be the effect or the level left
Method in brief: (§3)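 3-day-old BALB/c mice infected orally with 10⁵ Iowa-isolate oocysts. Oral dosing from day 3 post-infection, 4 or 6 consecutive days, in water with 5% DMSO or 5–10% ethanol final; vehicle controls matched. Euthanized day 9 post-infection. Distal-colon stool smears (2–3 μl) were methanol-fixed and IFA-stained. Oocysts counted over 21 fields at ×400 along a transect; reduction expressed relative to vehicle controls.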

Cryptosporidium parvum [19] = assay: Antimicrobial activity against Cryptosporidium parvum infected in neonatal BALB/C mouse assessed as reduction in oocyst shedding at 12.5 mg/kg/day, po for 4 days treated 3 days postinfection; format: functional; design: scale not given: the % may be the effect or the level left; method in brief: as §3
Cryptosporidium parvum [20] = assay: Antimicrobial activity against Cryptosporidium parvum infected in neonatal BALB/C mouse assessed as reduction in oocyst shedding at 5 mg/kg/day, po for 6 days treated 3 days postinfection; format: functional; design: scale not given: the % may be the effect or the level left; method in brief: as §3
Cryptosporidium parvum [21] = assay: Antimicrobial activity against Cryptosporidium parvum infected in neonatal BALB/C mouse assessed as reduction in trophozoites in ileum at 5 mg/kg/day, po for 6 days by hematoxylin and eosin staining; format: functional; design: scale not given: the % may be the effect or the level left
Method in brief: (§4)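 Infected neonatal BALB/c mice (10⁵ oocysts orally at 3 days old) dosed orally for 6 days from day 3; killed day 9. 1-cm ileal sections (1–6 cm proximal to appendix), appendix/ileocecal junction, and distal colon were formalin-fixed and H&E-stained. Trophozoites per 1,000 epithelial cells scored blind by two readers on duplicate sections. Per-mouse summary score summed across sections; compared with vehicle controls.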

Cryptosporidium parvum [22] = assay: Antimicrobial activity against Cryptosporidium parvum infected in neonatal BALB/C mouse assessed as reduction in trophozoites in appendix at 5 mg/kg/day, po for 6 days by hematoxylin and eosin staining; format: functional; design: scale not given: the % may be the effect or the level left; method in brief: as §4
Cryptosporidium parvum [23] = assay: Antimicrobial activity against Cryptosporidium parvum infected in neonatal BALB/C mouse assessed as reduction in trophozoites in colon at 5 mg/kg/day, po for 6 days by hematoxylin and eosin staining; format: functional; design: scale not given: the % may be the effect or the level left; method in brief: as §4
Cryptosporidium parvum [24] = assay: Antimicrobial activity against Cryptosporidium parvum infected in neonatal BALB/C mouse assessed as reduction in number of trophozoites at 5 mg/kg/day, po for 6 days; format: functional; design: scale not given: the % may be the effect or the level left; conditions: in the assay text read “100 mg/kg/day” for “5 mg/kg/day”; method in brief: as §4
HCT-8 [25] = assay: Cytotoxicity against human HCT8 cells assessed as reduction in viable cells after 48 hrs by MTS assay; format: cell-based; conditions: hct-8, 48 h
HCT-8 [26] = assay: Cytotoxicity against human HCT8 cells assessed as reduction in viable cells after 48 hrs at 1.6 uM by MTS assay; format: cell-based; conditions: hct-8, 48 h

CCN(CC)CCCC(C)Nc1ccnc2cc(Cl)ccc12 (stereo not drawn) [CHLOROQUINE]
Activity (HCT-8 [1]): 12% | Activity (HCT-8 [2]): < 5% | pIC50 (Cryptosporidium parvum [3]): 4.57 | Activity (HCT-8 [4]): 15%

CC(=O)Oc1ccccc1C(=O)Nc1ncc([N+](=O)[O-])s1 [NITAZOXANIDE]
pIC50 (Cryptosporidium parvum [5]): 5.42 | Activity (Cryptosporidium parvum [6]): <5% | Activity (Cryptosporidium parvum [7]): inactive | Activity (Cryptosporidium parvum [8]): inactive

NC[C@@H]1O[C@H](O[C@H]2[C@@H](O)[C@H](O[C@@H]3[C@@H](O)[C@H](N)C[C@H](N)[C@H]3O[C@H]3O[C@H](CO)[C@@H](O)[C@H](O)[C@H]3N)O[C@@H]2CO)[C@H](N)[C@@H](O)[C@@H]1O [PAROMOMYCIN]
Activity (Cryptosporidium parvum [9]): 95% | Activity (Cryptosporidium parvum [10]): 96.4% | Activity (Cryptosporidium parvum [11]): <2% | inhibition (INH) (Cryptosporidium parvum [12]): 40% | Activity (Cryptosporidium parvum [13]): >80% | Activity (Cryptosporidium parvum [14]): 90% | Activity (Cryptosporidium parvum [15]): 90% | Activity (Cryptosporidium parvum [16]): 90% | pIC50 (Cryptosporidium parvum [3]): 3.15 | Activity (Cryptosporidium parvum [17]): 85%

Cc1cc(/C=C/c2ccc3cc(N(C)C)ccc3[n+]2C)c(C)n1-c1ccccc1 [PYRVINIUM]
Activity (Cryptosporidium parvum [18]): 92.6% | Activity (Cryptosporidium parvum [19]): 89.3% | Activity (Cryptosporidium parvum [20]): 96.6% | Activity (Cryptosporidium parvum [21]): 90% | Activity (Cryptosporidium parvum [22]): 90% | Activity (Cryptosporidium parvum [23]): 90% | Activity (Cryptosporidium parvum [24]): 99% | pIC50 (Cryptosporidium parvum [3]): 6.45 | Activity (HCT-8 [25]): < 15% | Activity (HCT-8 [26]): 40%
